# Measurements published in ChEMBL document CHEMBL4177770, “Discovery of MK-6169, a Potent Pan-Genotype Hepatitis C Virus NS5A Inhibitor with Optimized Activity against Common Resistance-Associated Substitutions” (J Med Chem, 2018).
# Changes are numbered by the printed parent chain.
# Tests used:
# [1] = Resistance ratio of EC90 for NS5A L31M/Y93H double mutant in HCV genotype 1b infected in HuH7 replicon cells to EC90 for NS5A in HCV genotype 1a infected in HuH7 replicon cells; assay type: cell-based
# [2] = target: T1, Nonstructural protein 5A (Hepatitis C virus) (UniProt Q5L478); test: Inhibition of NS5A in HCV genotype 4a infected in HuH7 replicon cells assessed as decrease in viral replication after 3 days by RT-PCR method; assay type: cell-based; details: Hepatitis C virus subtype 4a
# T1 sequence (whole entry): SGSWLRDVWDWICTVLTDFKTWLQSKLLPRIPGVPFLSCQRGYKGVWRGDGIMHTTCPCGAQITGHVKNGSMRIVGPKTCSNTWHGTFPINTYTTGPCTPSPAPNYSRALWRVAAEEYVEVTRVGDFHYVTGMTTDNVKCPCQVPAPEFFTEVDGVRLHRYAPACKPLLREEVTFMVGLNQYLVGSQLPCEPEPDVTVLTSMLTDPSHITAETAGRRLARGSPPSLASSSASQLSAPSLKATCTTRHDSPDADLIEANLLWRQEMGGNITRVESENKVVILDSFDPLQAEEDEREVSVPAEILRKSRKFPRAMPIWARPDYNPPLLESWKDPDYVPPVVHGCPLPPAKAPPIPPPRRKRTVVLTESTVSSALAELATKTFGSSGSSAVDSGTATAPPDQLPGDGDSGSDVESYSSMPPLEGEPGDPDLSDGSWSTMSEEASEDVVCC
# [3] = test system: Hepatitis C virus subtype 1a; test: Resistance ratio of EC90 for NS3 R155K/V36M double mutant in HCV genotype 1a infected in HuH7 replicon cells to EC90 for NS5A in HCV genotype 1a infected in HuH7 replicon cells; assay type: cell-based
# [4] = Resistance ratio of EC90 for NS5A P32L mutant in HCV genotype 4a infected in HuH7 replicon cells to EC90 for NS5A in HCV genotype 1a infected in HuH7 replicon cells; assay type: cell-based
# [5] = target: T1, Nonstructural protein 5A (Hepatitis C virus); test: Inhibition of NS5A Q30R mutant in HCV genotype 1a infected in HuH7 replicon cells assessed as decrease in viral replication after 3 days by RT-PCR method; assay type: cell-based; details: Hepatitis C virus subtype 1a
# [6] = target: T1, Nonstructural protein 5A (Hepatitis C virus); test: Inhibition of NS5A in HCV genotype 1b infected in HuH7 replicon cells assessed as decrease in viral replication after 3 days by RT-PCR method; assay type: cell-based; details: Hepatitis C virus subtype 1b
# [7] = target: T1, Nonstructural protein 5A (Hepatitis C virus); test: Inhibition of NS5A F28L mutant in HCV genotype 2a infected in HuH7 replicon cells assessed as decrease in viral replication after 3 days by RT-PCR method; assay type: cell-based; details: Hepatitis C virus subtype 2a
# [8] = target: T1, Nonstructural protein 5A (Hepatitis C virus); test: Inhibition of NS5A A30T mutant in HCV genotype 3a infected in HuH7 replicon cells assessed as decrease in viral replication after 3 days by RT-PCR method; assay type: cell-based; details: Hepatitis C virus subtype 3a
# [9] = test system: Hepatitis C virus subtype 1a; test: Resistance ratio of EC90 for NS3 R155K mutant in HCV genotype 1a infected in HuH7 replicon cells to EC90 for NS5A in HCV genotype 1a infected in HuH7 replicon cells; assay type: cell-based
# [10] = Resistance ratio of EC90 for NS5A Y93H mutant in HCV genotype 3a infected in HuH7 replicon cells to EC90 for NS5A in HCV genotype 1a infected in HuH7 replicon cells; assay type: cell-based
# [11] = Resistance ratio of EC90 for NS5A L31M mutant in HCV genotype 2b infected in HuH7 replicon cells to EC90 for NS5A in HCV genotype 1a infected in HuH7 replicon cells; assay type: cell-based
# [12] = Drug level in Beagle dog at 5 mg/kg, po measured at 24 hrs by LC/MS method; assay type: ADME, organism-based, Canis lupus familiaris; details: in vivo, read-out: Drug uptake
# In short: (§1)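 Beagle dogs, two animals per dosing group. Oral dose was given in 10% TWEEN. Blood was collected and spun to plasma, and plasma compound levels were measured by LC/MS.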
# [13] = Resistance ratio of EC90 for NS5A L30H mutant in HCV genotype 4a infected in HuH7 replicon cells to EC90 for NS5A in HCV genotype 1a infected in HuH7 replicon cells; assay type: cell-based
# [14] = Resistance ratio of EC90 for NS5A A30K mutant in HCV genotype 3a infected in HuH7 replicon cells to EC90 for NS5A in HCV genotype 1a infected in HuH7 replicon cells; assay type: cell-based
# [15] = Resistance ratio of EC90 for NS5A in HCV genotype 1b infected in HuH7 replicon cells to EC90 for NS5A in HCV genotype 1a infected in HuH7 replicon cells; assay type: cell-based
# [16] = Cmax in Beagle dog at 5 mg/kg, po by LC/MS method; assay type: ADME, organism-based, Canis lupus familiaris; set-up: dose 5 mg/kg, route oral; details: in vivo; in short: as §1
# [17] = target: T1, Nonstructural protein 5A (Hepatitis C virus); test: Inhibition of NS5A L31M mutant in HCV genotype 2a infected in HuH7 replicon cells assessed as decrease in viral replication after 3 days by RT-PCR method; assay type: cell-based; details: Hepatitis C virus subtype 2a
# [18] = test system: Hepatitis C virus subtype 1a; test: Resistance ratio of EC90 for NS5A M28K mutant in HCV genotype 1a infected in HuH7 replicon cells to EC90 for NS5A in HCV genotype 1a infected in HuH7 replicon cells; assay type: cell-based
# [19] = test system: T2, Nonstructural protein 5A (Hepatitis C virus), Q5L478 [Y93N]; test: Inhibition of NS5A Y93N mutant in HCV genotype 1a infected in HuH7 replicon cells assessed as decrease in viral replication after 3 days by RT-PCR method; assay type: cell-based; details: Hepatitis C virus subtype 1a
# T2 sequence (whole entry): T1 sequence (whole entry) with Y93N
# [20] = target: T1, Nonstructural protein 5A (Hepatitis C virus); test: Inhibition of NS5A A30K mutant in HCV genotype 3a infected in HuH7 replicon cells assessed as decrease in viral replication after 3 days by RT-PCR method; assay type: cell-based; details: Hepatitis C virus subtype 3a
# [21] = AUC in Wistar Han rat at 300 mg/kg, po by LC/MS method; assay type: ADME, organism-based; details: in vivo
# In short: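 Single rising oral dose study in fed male Wistar Han rats, dosed PO in 10% TWEEN at the indicated doses. Plasma was obtained by centrifuging the blood, and compound levels were determined by LC/MS.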
# [22] = target: T1, Nonstructural protein 5A (Hepatitis C virus); test: Inhibition of NS5A L31V mutant in HCV genotype 1b infected in HuH7 replicon cells assessed as decrease in viral replication after 3 days by RT-PCR method; assay type: cell-based; details: Hepatitis C virus subtype 1b
smiles,measurement,setting,value
COC(=O)N[C@H](C(=O)N1CCC[C@H]1c1ncc(-c2cc(F)c3c(c2)O[C@@H](c2ccc(C4CC4)s2)n2c-3cc3cc(-c4cnc([C@@H]5CCCN5C(=O)[C@@H](NC(=O)OC)[C@@H]5CCOC(C)(C)C5)[nH]4)ccc32)[nH]1)C(C)C,Ratio,[1],45
same,EC90,[2],6 pM
same,Ratio,[3],< 1
same,Ratio,[4],1
same,EC90,[5],120 pM
same,EC90,[6],4.4 pM
same,EC90,[7],0.5 pM
same,EC90,[8],3.6 pM
same,Ratio,[9],< 1
same,Ratio,[10],571
same,Ratio,[11],4
same,concentration at 24 h,[12],29 nM
same,Ratio,[13],17
same,Ratio,[14],4
same,Ratio,[15],1
same,Cmax,[16],660 nM
same,EC90,[17],25 pM
same,Ratio,[18],100
same,EC90,[19],69 pM
same,EC90,[20],18 pM
same,AUC,[21],14.7 µM·h
same,EC90,[22],5.8 pM
